The test system of data set [1] is A549. The data set can be described thus: Cytotoxicity against human A549 cells after 72 hrs by MTT assay. The data set is classed as functional, cell-based. The conditions noted are these: A549, 72 h. Summed up: (§1)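 A549, MDA-MB-435 and LOVO cells seeded at 6000–10,000 per well. Treated in triplicate with graded drug concentrations for 72 h at 37 °C. Viability read by MTT; IC50 taken from the dose–response curve.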
In general terms: Formazan colour is commonly taken as a measure of viable cells.

The subject of another data set is MDA-MB-435. The data set can be described thus: Cytotoxicity against human MDA-MB-435 cells after 72 hrs by MTT assay. The data set is classed as functional, cell-based. The conditions noted are these: MDA-MB-435, 72 h. Summed up: as §1
A further data set relates to LoVo. The data set can be described thus: Cytotoxicity against human LoVo cells after 72 hrs by MTT assay. The data set is classed as functional, cell-based. The essentials: as §1
The subject of data set [2] is A549. The data set can be described thus: Antitumor activity against human A549 cells xenografted in BALB/c mouse assessed as inhibition of tumor growth at 50 mg/kg, ip relative to control. The data set is classed as functional. The note with it: route intraperitoneal, read-out: TGI. The essentials:
(§2)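 Male BALB/c nude mice (18-20g) implanted subcutaneously in right axilla with A549 cells. Treatment started at day 17 when tumors reached about 100–300 mm³. Single ip injection on day 17, six mice per group, eight controls. Caliper length and width every 4 days, TV = 1/2 × a × b². Sacrificed day 35, tumors removed; growth inhibition relative to placebo controls.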

Data set [3] has as its system A549. The data set can be described thus: Antitumor activity against human A549 cells xenografted in ip dosed BALB/c mouse assessed as tumor regression. The data set is classed as functional, organism-based. Summed up: as §2
(A xenograft is tissue or cells of one species grown in another, often human tumour cells in immunodeficient mice.)

Data set [4] is described as follows: Chemical stability assessed as compound remaining at pH 3.0 after 24 hrs by modified HPLC method. The data set is classed as physicochemical. The note with it: buffer, read-out: Stability. Summed up: (§3)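 Drug in DMSO (2 mM, 430 μL) added to 70 μL of aqueous solution preincubated 5 min at 37 °C. Samples held at 37 °C, pH 3.0 or pH 7.4. Percent of initial phosphate-form concentration followed by modified HPLC.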

The nature of data set [5]: Chemical stability assessed as compound remaining at pH 7.4 after 24 hrs by modified HPLC method. The conditions noted are these: buffer, read-out: Stability. The data set is classed as physicochemical. Summed up: as §3
For data set [6], the species on record is Bos taurus. The experiment in a line: Inhibition of calf thymus topoisomerase 1-mediated relaxation of Escherichia coli pBR322 plasmid DNA after 15 mins by cleavable complex assay. The essentials:
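Calf thymus Topo I (0.5 U) incubated with 0.25 μg supercoiled pBR322 DNA in Topo I buffer with 0.1% BSA stock, with or without drug at 1, 10 and 50 μM, 37 °C for 15 min. Stopped with SDS (0.5% final). Products resolved on 0.8% agarose gel in TAE (120 V, 40 min), ethidium bromide stained, imaged under UV.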

Data set [7] deals with A549. The data set can be described thus: Antitumor activity against human A549 cells xenografted in BALB/c mouse assessed as inhibition of tumor growth at 25 mg/kg, ip relative to control. The data set is classed as functional. The note with it: route intraperitoneal, read-out: TGI. Summed up: as §2
Data set [8] deals with A549. The data set can be described thus: Antitumor activity against human A549 cells xenografted in BALB/c mouse assessed as inhibition of tumor growth at 6.25 to 25 mg/kg, ip relative to control. The data set is classed as functional. The note with it: dose mg/kg 6.25-25; route intraperitoneal. Summed up: as §2
For data set [9], the species on record is Bos taurus. The data set can be described thus: Inhibition of calf thymus topoisomerase 1-mediated relaxation of Escherichia coli pBR322 plasmid DNA at 100 uM after 15 mins by cleavable complex assay. The essentials:
(§4)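 Calf thymus Topo I (0.5 U) with 0.25 μg supercoiled pBR322 in Topo I buffer containing BSA, with or without drug, 37 °C for 15 min. Stopped with 0.5% SDS final. Run on 0.8% agarose gel in TAE, 120 V for 40 min, stained with ethidium bromide, viewed under UV.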

The species named for data set [10] is Bos taurus. The experiment in a line: Inhibition of calf thymus topoisomerase 1-mediated relaxation of Escherichia coli pBR322 plasmid DNA at 1 uM after 15 mins by cleavable complex assay. The essentials: as §4

Molecules are shown by their SMILES. Activity calls are given as the source filed them. No cut-off for these calls is given here.

With `CC[C@@]1(O)CC(=O)OCc2c1cc1n(c2=O)Cc2c-1nc1ccc(OP(=O)(OC(C)C)OC(C)C)cc1c2C`, the IC50 (as a rule, the concentration that gives 50% inhibition) is 11.4 µM with A549 [1], 3.4 µM in the data set on MDA-MB-435 and 5.56 µM in the data set with LoVo.

`CC[C@@]1(O)CC(=O)OCc2c1cc1n(c2=O)Cc2c-1nc1ccc(OP(=O)(OCC(F)(F)F)OCC(F)(F)F)cc1c2C`: the IC50 in the data set on A549 [1] amounted to 15.5 µM; in the data set with MDA-MB-435, 0.22 µM; in the data set with LoVo it was 5.42 µM.

`CC[C@@]1(O)CC(=O)OCc2c1cc1n(c2=O)Cc2c-1nc1ccc(OP(=O)(O)OCc3ccccc3)cc1c2C`: the IC50 in the data set with A549 [1] turned out to be 29.4 µM; with MDA-MB-435, 10.8 µM; in the data set with LoVo, 9.31 µM.

Consider `CCCCCOP(=O)(OCCCCC)Oc1ccc2nc3c(c(C)c2c1)Cn1c-3cc2c(c1=O)COC(=O)C[C@]2(O)CC`, for which the results for the IC50 with A549 [1], in the data set on MDA-MB-435 and with LoVo were 2.3 µM, 0.72 µM and 1.19 µM, respectively. In the data set on A549 [2], the inhibition in vivo at 50 mg/kg stood at 42%. Besides, the Activity result with A549 [3] was “Dose-dependent effect”. Also, the remaining at 24 h in [4] was found to be 100%; in data set [5], 91%.

For the compound `CC[C@@]1(O)CC(=O)OCc2c1cc1n(c2=O)Cc2c-1nc1ccc(O)cc1c2C`, the IC50 in the data set with A549 [1] is 0.03 µM; in the data set on MDA-MB-435, less than 0.001 µM; in the data set on LoVo it was 0.01 µM. The inhibition result in the data set filed under Bos taurus [6] was “Dose-dependent effect”.

As to `CC[C@@]1(O)C(=O)OCc2c1cc1n(c2=O)Cc2cc3c(CN(C)C)c(O)ccc3nc2-1` [TOPOTECAN], the IC50 with A549 [1] was 0.04 µM; with MDA-MB-435, less than 0.001 µM; in the data set on LoVo, 0.02 µM.

On to `CCCCOP(=O)(OCCCC)Oc1ccc2nc3c(c(C)c2c1)Cn1c-3cc2c(c1=O)COC(=O)C[C@]2(O)CC`, for which the 50% inhibitory concentration (IC50) in the data set on A549 [1] came out at 2.84 µM; in the data set with MDA-MB-435, 0.51 µM; in the data set with LoVo, 0.91 µM. The inhibition in vivo at 25 mg/kg in the data set on A549 [7] amounted to 59%. For the same compound, the TGI (commonly how far tumour growth fell short of that in controls) in the data set on A549 [8] was 25%. Moreover, the Activity result in the data set with A549 [3] was “Dose-dependent effect”. Besides, the inhibition entry in the data set listed under Bos taurus [9] was “Active”. The results for the remaining at 24 h in data set [4] and in [5] were 100% and 95%, respectively.

In the case of `CC[C@@]1(O)C(=O)OCc2c1cc1n(c2=O)Cc2cc3ccccc3nc2-1`, in the data set filed under Bos taurus [10], the inhibition entry was “inactive”.

For `CCOP(=O)(OCC)Oc1ccc2nc3c(c(C)c2c1)Cn1c-3cc2c(c1=O)COC(=O)C[C@]2(O)CC`, the figures for the IC50 with A549 [1], with MDA-MB-435 and in the data set with LoVo were 8.05 µM, 0.79 µM and 1.26 µM, respectively.

As for `CCc1c2c(nc3ccc(OC(=O)N4CCC(N5CCCCC5)CC4)cc13)-c1cc3c(c(=O)n1C2)COC(=O)[C@]3(O)CC` [IRINOTECAN], the IC50 is 4.61 µM with A549 [1], 1.14 µM in the data set with MDA-MB-435 and 4.99 µM in the data set with LoVo. In the data set with A549 [2], the inhibition in vivo at 50 mg/kg was found to be 51%.

Turning to `CCCCCCCCCCCCCCCCOP(=O)(OCCCCCCCCCCCCCCCC)Oc1ccc2nc3c(c(C)c2c1)Cn1c-3cc2c(c1=O)COC(=O)C[C@]2(O)CC`, the IC50 in the data set on A549 [1], in the data set with MDA-MB-435 and in the data set on LoVo was greater than 100 µM throughout.

On to `CCOP(=O)(O)Oc1ccc2nc3c(c(C)c2c1)Cn1c-3cc2c(c1=O)COC(=O)C[C@]2(O)CC`, for which the IC50 with A549 [1] is 11.4 µM; in the data set with MDA-MB-435, 5.26 µM; in the data set with LoVo, 7.24 µM.
